How the values were obtained:
[1] = Lethal dose in mice determined after intraperitoneal administration.; assay type: toxicity, organism-based; details: mouse, in vivo, ip
Outline: (§1)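 Mice dosed ip or po with aqueous solution or suspension in 10% aqueous acacia gum, 10 animals per dose. Mortality recorded over 7 days, with behavioural symptoms observed by the Irwin scheme. LD50 derived from dose–mortality data.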

[2] = tested on: Mus musculus; experiment: Anticonvulsant activity by the maximal electroshock test in mice by intraperitoneal administration; assay type: functional; details: ip
Outline: (§2)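 Mice, groups of 10; compounds given ip or po as aqueous solutions or suspensions in 10% aqueous acacia gum. Maximal seizures elicited 30-60 min after dosing by 60-Hz alternating current, 25 mA for 0.2 s via corneal electrodes. Absence of tonic-extensor seizure scored as protection. ED50 by Litchfield-Wilcoxon with 95% confidence limits, or estimated graphically.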

[3] = tested on: Mus musculus; experiment: Anticonvulsant activity was evaluated by the maximal electroshock test in mice, administered orally; assay type: functional; details: po; outline: as §2
[4] = Partition coefficient (logP); assay type: physicochemical; details: octanol/water
Outline: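 Octanol partitioning at room temperature (20 ± 5 °C) with gentle shaking for 6 h, then centrifugation for 15 min at 2000 rpm. Octanol phase quantified by gas chromatography. Amount in the second phase taken as total sample minus the octanol amount.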

[5] = Ionization constant was determined by potentiometric titration at 22 degree C; assay type: physicochemical
Outline: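 Methanolic-aqueous 10⁻³ M solutions of the hydrochloride salts titrated with 0.02 M KOH. Glass-calomel electrode system read on an expanded pH scale. pKa' obtained by the Albert-Serjeant procedure.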

[6] = Lethal dose determined in mice after oral administration; assay type: toxicity, organism-based; details: mouse, in vivo; outline: as §1

Compound: OC(Cn1ccnc1)c1ccc(Cl)cc1Cl (centres undefined)
- LD50 [1]: 300 mg/kg
- ED50 [2]: 39.7 mg/kg
- ED50 [3]: 39.7 mg/kg

Compound: O=C(Cn1ccnc1)c1ccc(Oc2ccccc2)cc1
- LD50 [1]: 100 mg/kg
- ED50 [2]: > 20 mg/kg
- ED50 [3]: > 20 mg/kg

Compound: OC(Cn1ccnc1)c1ccc(Cl)cc1 (centres undefined)
- LD50 [1]: 270 mg/kg
- ED50 [2]: 31 mg/kg
- ED50 [3]: > 54 mg/kg

Compound: O=C(Cn1ccnc1)c1ccc(Cl)cc1
- LD50 [1]: 240 mg/kg
- ED50 [2]: > 48 mg/kg
- ED50 [3]: > 48 mg/kg

Compound: O=C(Cn1ccnc1)c1ccc(CCc2ccccc2)cc1
- ED50 [2]: 12.7 mg/kg
- ED50 [3]: 36.9 mg/kg

Compound: O=C(Cn1ccnc1)c1ccccc1Cl
- LD50 [1]: 360 mg/kg

Compound: CC(C(=O)c1ccc(CCc2ccccc2)cc1)n1ccnc1 (centres undefined)
- LD50 [1]: 115 mg/kg
- ED50 [2]: > 23 mg/kg
- ED50 [3]: > 23 mg/kg

Compound: O=C(Cn1ccnc1)c1ccccc1
- LD50 [1]: 360 mg/kg
- logP [4]: 1.03
- pKa [5]: 6.32
- ED50 [2]: > 72 mg/kg

Compound: Nc1ccc(C(=O)Cn2ccnc2)cc1
- LD50 [1]: 360 mg/kg
- ED50 [2]: > 72 mg/kg
- ED50 [3]: > 72 mg/kg

Compound: CC(=O)Nc1ccc(C(=O)Cn2ccnc2)cc1
- LD50 [1]: 1000 mg/kg
- ED50 [2]: > 200 mg/kg
- ED50 [3]: > 200 mg/kg

Compound: O=C(Cn1ccnc1)c1ccc([N+](=O)[O-])cc1
- LD50 [1]: 360 mg/kg
- ED50 [2]: > 72 mg/kg
- ED50 [3]: > 72 mg/kg

Compound: CC(C)(C)c1ccc(C(=O)Cn2ccnc2)cc1
- LD50 [1]: 100 mg/kg
- ED50 [2]: > 20 mg/kg
- ED50 [3]: > 20 mg/kg

Compound: CC(Cn1ccnc1)C(=O)c1ccc(-c2ccccc2)cc1 (centres undefined)
- LD50 [1]: 130 mg/kg
- ED50 [2]: 19.5 mg/kg
- ED50 [3]: > 26 mg/kg

Compound: O=C(CCn1ccnc1)c1ccc(-c2ccccc2)cc1
- LD50 [6]: 1150 mg/kg
- ED50 [2]: 35.1 mg/kg
- ED50 [3]: 40.5 mg/kg

Compound: O=C(Cn1ccnc1)c1cccc(-c2ccccc2)c1
- LD50 [1]: 210 mg/kg
- LD50 [6]: 750 mg/kg
- ED50 [2]: 11.2 mg/kg
- ED50 [3]: 21 mg/kg

Compound: O=C(Cn1ccnc1)c1ccc(C2CCCCC2)cc1
- LD50 [1]: > 3000 mg/kg
- LD50 [6]: 2100 mg/kg
- ED50 [2]: 62.2 mg/kg
- ED50 [3]: 89.9 mg/kg

Compound: O=C(Cn1ccnc1)c1ccc(O)cc1
- LD50 [1]: 750 mg/kg
- ED50 [2]: > 150 mg/kg
- ED50 [3]: > 150 mg/kg

Compound: CC(C)(C(=O)c1ccc(CCc2ccccc2)cc1)n1ccnc1
- LD50 [1]: 180 mg/kg
- ED50 [2]: 29.5 mg/kg
- ED50 [3]: > 36 mg/kg

Compound: CCC(C)c1ccc(C(=O)Cn2ccnc2)cc1 (centres undefined)
- LD50 [1]: 115 mg/kg
- ED50 [2]: > 23 mg/kg
- ED50 [3]: > 23 mg/kg

Compound: COc1ccc(C(=O)Cn2ccnc2)cc1
- LD50 [1]: 270 mg/kg
- ED50 [2]: > 54 mg/kg

Compound: O=C(CCn1ccnc1)c1ccc(CCc2ccccc2)cc1
- LD50 [1]: > 3000 mg/kg
- LD50 [6]: 2100 mg/kg
- ED50 [2]: 28.6 mg/kg
- ED50 [3]: 112 mg/kg

Compound: O=C(Cn1ccnc1)c1ccc(O)c(O)c1
- LD50 [1]: 1000 mg/kg
- ED50 [2]: > 200 mg/kg
- ED50 [3]: > 200 mg/kg

Compound: O=C(Cn1ccnc1)c1ccc(Cl)cc1Cl
- LD50 [1]: 420 mg/kg
- ED50 [2]: > 84 mg/kg
- ED50 [3]: > 84 mg/kg

Compound: CC(C(=O)c1ccc(-c2ccccc2)cc1)n1ccnc1 (centres undefined)
- LD50 [1]: 87.5 mg/kg
- ED50 [2]: 13.4 mg/kg
- ED50 [3]: > 18 mg/kg

Compound: CC(C)(C(=O)c1ccc(-c2ccccc2)cc1)n1ccnc1
- LD50 [1]: > 3000 mg/kg
- LD50 [6]: 1870 mg/kg
- ED50 [2]: 38 mg/kg
- ED50 [3]: 42.9 mg/kg

Compound: O=C(Cn1ccnc1)c1ccccc1-c1ccccc1
- LD50 [1]: 115 mg/kg
- LD50 [6]: 360 mg/kg
- ED50 [2]: 13.5 mg/kg
- ED50 [3]: 17.1 mg/kg

Compound: O=C(Cn1ccnc1)c1ccc(-c2ccccc2)cc1
- LD50 [1]: 1550 mg/kg
- LD50 [6]: 2400 mg/kg
- ED50 [2]: 61.3 mg/kg
- ED50 [3]: 78.3 mg/kg

Compound: CS(=O)(=O)Nc1ccc(C(=O)Cn2ccnc2)cc1
- LD50 [1]: > 3000 mg/kg
- LD50 [6]: > 3000 mg/kg
- ED50 [2]: > 300 mg/kg
- ED50 [3]: > 300 mg/kg

Compound: CC(C(O)c1ccc(CCc2ccccc2)cc1)n1ccnc1.Cl (centres undefined)
- LD50 [1]: 180 mg/kg
- ED50 [2]: 15 mg/kg
- ED50 [3]: 36 mg/kg

Compound: Cl.OC(Cn1ccnc1)c1ccc(CCc2ccccc2)cc1 (centres undefined)
- LD50 [1]: 270 mg/kg
- LD50 [6]: 434 mg/kg
- ED50 [2]: 5.3 mg/kg
- ED50 [3]: 10.2 mg/kg

Compound: Cl.OC(Cn1ccnc1)c1ccccc1 (centres undefined)
- LD50 [1]: 210 mg/kg
- logP [4]: 0.99
- pKa [5]: 6.68
- ED50 [2]: > 42 mg/kg

Compound: Cl.O=[N+]([O-])c1ccc(C(O)Cn2ccnc2)cc1 (centres undefined)
- LD50 [1]: 490 mg/kg
- ED50 [2]: 98 mg/kg
- ED50 [3]: 98 mg/kg

Compound: CC(C)(C)c1ccc(C(O)Cn2ccnc2)cc1.Cl (centres undefined)
- LD50 [1]: 210 mg/kg
- ED50 [2]: 42 mg/kg
- ED50 [3]: > 42 mg/kg

Compound: COc1ccc(C(O)Cn2ccnc2)cc1.Cl (centres undefined)
- LD50 [1]: 360 mg/kg
- ED50 [2]: > 72 mg/kg

Compound: Cl.OC(Cn1ccnc1)c1ccc(C2CCCCC2)cc1 (centres undefined)
- LD50 [1]: 490 mg/kg
- LD50 [6]: 2700 mg/kg
- ED50 [2]: 53 mg/kg
- ED50 [3]: 59.6 mg/kg

Compound: Cl.Nc1ccc(C(O)Cn2ccnc2)cc1 (centres undefined)
- LD50 [1]: 875 mg/kg
- ED50 [2]: > 175 mg/kg
- ED50 [3]: > 175 mg/kg

Compound: CC(C)(C(O)c1ccc(-c2ccccc2)cc1)n1ccnc1.Cl (centres undefined)
- LD50 [1]: 420 mg/kg
- LD50 [6]: 2400 mg/kg
- ED50 [2]: 23.8 mg/kg
- ED50 [3]: 25.1 mg/kg

Compound: CC(C(O)c1ccc(-c2ccccc2)cc1)n1ccnc1.Cl (centres undefined)
- LD50 [1]: 655 mg/kg
- LD50 [6]: 570 mg/kg
- ED50 [2]: 19.6 mg/kg
- ED50 [3]: 24.7 mg/kg

Compound: Cl.OC(Cn1ccnc1)c1ccc(Oc2ccccc2)cc1 (centres undefined)
- LD50 [1]: 360 mg/kg
- ED50 [2]: 31.1 mg/kg
- ED50 [3]: > 48 mg/kg

Compound: Cl.Oc1ccc(C(O)Cn2ccnc2)cc1O (centres undefined)
- LD50 [1]: 1150 mg/kg
- ED50 [2]: > 230 mg/kg
- ED50 [3]: > 230 mg/kg

Compound: Cl.OC(CCn1ccnc1)c1ccc(CCc2ccccc2)cc1 (centres undefined)
- LD50 [1]: 420 mg/kg
- LD50 [6]: 560 mg/kg
- ED50 [2]: 21 mg/kg
- ED50 [3]: 24.7 mg/kg

Compound: Cl.OC(Cn1ccnc1)c1ccccc1-c1ccccc1 (centres undefined)
- LD50 [1]: 155 mg/kg
- LD50 [6]: 300 mg/kg
- ED50 [2]: 18.8 mg/kg
- ED50 [3]: 24.5 mg/kg

Compound: CCC(C)c1ccc(C(O)Cn2ccnc2)cc1.Cl (centres undefined)
- LD50 [1]: 210 mg/kg
- ED50 [2]: 28.5 mg/kg
- ED50 [3]: 31.2 mg/kg

Compound: Cl.OC(CCn1ccnc1)c1ccc(-c2ccccc2)cc1 (centres undefined)
- LD50 [1]: 360 mg/kg
- ED50 [2]: 44 mg/kg
- ED50 [3]: 53.5 mg/kg

Compound: CC(C)(C(O)c1ccc(CCc2ccccc2)cc1)n1ccnc1.Cl (centres undefined)
- LD50 [1]: 240 mg/kg
- ED50 [2]: 22.4 mg/kg
- ED50 [3]: > 48 mg/kg

Compound: CC(Cn1ccnc1)C(O)c1ccc(-c2ccccc2)cc1.Cl (centres undefined)
- LD50 [1]: 210 mg/kg
- ED50 [2]: 25.7 mg/kg
- ED50 [3]: 32.3 mg/kg

Compound: Cl.Oc1ccc(C(O)Cn2ccnc2)cc1 (centres undefined)
- LD50 [1]: 1000 mg/kg
- ED50 [2]: > 200 mg/kg
- ED50 [3]: > 200 mg/kg

Compound: Cl.OC(Cn1ccnc1)c1ccc(-c2ccccc2)cc1 (centres undefined)
- LD50 [1]: 1150 mg/kg
- LD50 [6]: > 30000 mg/kg
- ED50 [2]: 45 mg/kg
- ED50 [3]: 31 mg/kg

Compound: Cl.OC(Cn1ccnc1)c1cccc(-c2ccccc2)c1 (centres undefined)
- LD50 [1]: 180 mg/kg
- ED50 [2]: 15.8 mg/kg
- ED50 [3]: 25 mg/kg

Compound: CCC1(c2ccccc2)C(=O)NC(=O)NC1=O.Cl [PHENOBARBITAL HYDROCHLORIDE]
- LD50 [1]: 235 mg/kg
- LD50 [6]: 237 mg/kg
- ED50 [2]: 22.5 mg/kg
- ED50 [3]: 17.6 mg/kg

Compound: Cl.O=C1NC(=O)C(c2ccccc2)(c2ccccc2)N1 [PHENYTOIN CHLORIDE]
- ED50 [2]: 8.5 mg/kg
- ED50 [3]: 9.7 mg/kg

Reference: ChEMBL document CHEMBL1121641, “Synthesis and anticonvulsant activity of N-(benzoylalkyl)imidazoles and N-(omega-phenyl-omega-hydroxyalkyl)imidazoles” (J Med Chem, 1981)
